Reference: ChEMBL document CHEMBL1129477, “Structure-activity relationships of the quinolone antibacterials against mycobacteria: effect of structural changes at N-1 and C-7” (J Med Chem, 1996)
Converted amounts (≈) assume the structure as drawn.

Tests used:
Assay type in all cases: functional
[1] = test system: Mycolicibacterium smegmatis; assay: Anti-bacterial activity tested against Mycobacterium smegmatis (ATCG 19420)
Escherichia coli = assay: Anti-bacterial activity was tested against Gram-negative EC-1 bacterium
Procedure, shortened: (§1)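 Standard microtitration MIC determination (µg/mL) against four representative Gram-negative and Gram-positive bacterial strains.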

Staphylococcus aureus = assay: Anti-bacterial activity was tested against Gram-positive SA-13 bacterium; procedure, shortened: as §1
Pseudomonas aeruginosa = assay: Anti-bacterial activity tested against Gram-negative PA-7 bacterium; procedure, shortened: as §1
[2] = test system: Mycolicibacterium fortuitum; assay: Anti-bacterial activity tested against Mycobacterium fortuitum (ATCG 6841)
Streptococcus pyogenes = assay: Anti-bacterial activity tested against Gram-positive SP1-1 bacterium; procedure, shortened: as §1

| Compound | MIC [1] [µg/mL] | MIC (Escherichia coli) [µg/mL] | MIC (Staphylococcus aureus) [µg/mL] | MIC (Pseudomonas aeruginosa) [µg/mL] | MIC [2] [µg/mL] | MIC (Streptococcus pyogenes) [µg/mL] |
| --- | --- | --- | --- | --- | --- | --- |
| CNCC1CCN(c2cc3c(cc2F)c(=O)c(C(=O)O)cn3-c2ccc(F)cc2F)C1 (configuration not stated) | 0.25 (≈ 0.579 µM) | 0.2 (≈ 0.464 µM) | 0.1 (≈ 0.232 µM) | 0.8 (≈ 1.85 µM) | 0.13 (≈ 0.301 µM) | 0.1 (≈ 0.232 µM) |
| CC1CN(c2cc3c(cc2F)c(=O)c(C(=O)O)cn3C2CCC2)CC(C)N1 (configuration not stated) | 0.5 (≈ 1.34 µM) | 0.4 (≈ 1.07 µM) | 3.1 (≈ 8.3 µM) | 3.1 (≈ 8.3 µM) | 0.13 (≈ 0.348 µM) | > 3.1 |
| CCn1cc(C(=O)O)c(=O)c2cc(F)c(N3CCC(CNC)C3)cc21 (configuration not stated) | 8 (≈ 23 µM) | 3.1 (≈ 8.92 µM) | 1.6 (≈ 4.61 µM) | > 3.1 | 2 (≈ 5.76 µM) | 0.4 (≈ 1.15 µM) |
| CNCC1CCN(c2cc3c(cc2F)c(=O)c(C(=O)O)cn3C(C)(C)C)C1 (configuration not stated) | 0.25 (≈ 0.666 µM) | 0.4 (≈ 1.07 µM) | 0.2 (≈ 0.533 µM) | 1.6 (≈ 4.26 µM) | 0.13 (≈ 0.346 µM) | 0.2 (≈ 0.533 µM) |
| CC(C)(C)n1cc(C(=O)O)c(=O)c2cc(F)c(N3CCNCC3)cc21 | 0.13 (≈ 0.374 µM) | 0.2 (≈ 0.576 µM) | 0.8 (≈ 2.3 µM) | 0.4 (≈ 1.15 µM) | < 0.03 | 1.6 (≈ 4.61 µM) |
| CC(C)CN1CCN(c2cc3c(cc2F)c(=O)c(C(=O)O)cn3-c2ccc(F)cc2F)CC1 | 4 (≈ 8.71 µM) | 3.1 (≈ 6.75 µM) | 0.8 (≈ 1.74 µM) | > 3.1 | 2 (≈ 4.35 µM) | > 3.1 |
| CC(C)N1CCN(c2cc3c(cc2F)c(=O)c(C(=O)O)cn3-c2ccc(F)cc2F)CC1 | 1 (≈ 2.24 µM) | 0.8 (≈ 1.8 µM) | 0.4 (≈ 0.898 µM) | 3.1 (≈ 6.96 µM) | 0.5 (≈ 1.12 µM) | 3.1 (≈ 6.96 µM) |
| NC1CCN(c2cc3c(cc2F)c(=O)c(C(=O)O)cn3C2CC2)C1 (configuration not stated) | 0.25 (≈ 0.754 µM) | 0.05 (≈ 0.151 µM) | 0.4 (≈ 1.21 µM) | 0.2 (≈ 0.604 µM) | < 0.03 | 0.8 (≈ 2.41 µM) |
| CCCCN1CCN(c2cc3c(cc2F)c(=O)c(C(=O)O)cn3C2CC2)CC1 | 0.5 (≈ 1.29 µM) | 0.1 (≈ 0.258 µM) | 0.4 (≈ 1.03 µM) | 1.6 (≈ 4.13 µM) | 1 (≈ 2.58 µM) | > 3.1 |
| CCN1CCN(c2cc3c(cc2F)c(=O)c(C(=O)O)cn3C2CCC2)CC1 | 2 (≈ 5.36 µM) | 0.8 (≈ 2.14 µM) | 3.1 (≈ 8.3 µM) | > 3.1 | 0.5 (≈ 1.34 µM) | > 3.1 |
| CC1CN(c2cc3c(cc2F)c(=O)c(C(=O)O)cn3C(C)(C)C)CCN1 (configuration not stated) | 0.06 (≈ 0.166 µM) | 0.1 (≈ 0.277 µM) | 0.4 (≈ 1.11 µM) | 0.8 (≈ 2.21 µM) | 0.03 (≈ 0.083 µM) | > 3.1 |
| CN(C)CC1CCN(c2cc3c(cc2F)c(=O)c(C(=O)O)cn3C2CC2)C1 (configuration not stated) | 0.5 (≈ 1.34 µM) | 0.2 (≈ 0.536 µM) | 0.2 (≈ 0.536 µM) | 0.8 (≈ 2.14 µM) | 0.13 (≈ 0.348 µM) | 0.2 (≈ 0.536 µM) |
| CC(C)n1cc(C(=O)O)c(=O)c2cc(F)c(N3CCC(N)C3)cc21 (configuration not stated) | 2 (≈ 6 µM) | 0.8 (≈ 2.4 µM) | 3.1 (≈ 9.3 µM) | 1.6 (≈ 4.8 µM) | 1 (≈ 3 µM) | > 3.1 |
| O=C(O)c1cn(-c2ccc(F)cc2F)c2cc(N3CCNCC3)c(F)cc2c1=O | 0.5 (≈ 1.24 µM) | 0.1 (≈ 0.248 µM) | 0.4 (≈ 0.992 µM) | 0.2 (≈ 0.496 µM) | 0.25 (≈ 0.62 µM) | 0.4 (≈ 0.992 µM) |
| CCNCC1CCN(c2cc3c(cc2F)c(=O)c(C(=O)O)cn3-c2ccc(F)cc2F)C1 (configuration not stated) | 0.5 (≈ 1.12 µM) | 0.4 (≈ 0.898 µM) | 0.2 (≈ 0.449 µM) | 1.6 (≈ 3.59 µM) | 0.5 (≈ 1.12 µM) | 0.1 (≈ 0.224 µM) |
| CCN1CCN(c2cc3c(cc2F)c(=O)c(C(=O)O)cn3C(C)(C)C)CC1 | 0.13 (≈ 0.346 µM) | 0.2 (≈ 0.533 µM) | 0.2 (≈ 0.533 µM) | 1.6 (≈ 4.26 µM) | 0.13 (≈ 0.346 µM) | > 3.1 |
| CC1CN(c2cc3c(cc2F)c(=O)c(C(=O)O)cn3C2CC2)CCN1 (configuration not stated) | 0.25 (≈ 0.724 µM) | 0.05 (≈ 0.145 µM) | 0.8 (≈ 2.32 µM) | 0.2 (≈ 0.579 µM) | 0.06 (≈ 0.174 µM) | 0.8 (≈ 2.32 µM) |
